# Assay results: ChEMBL document CHEMBL1137278, “Aza-stilbenes as potent and selective c-RAF inhibitors” (Bioorg Med Chem Lett, 2006)
# The source made the active and inactive calls. The rule behind the calls is not given here.
# What was measured:
# [1] = Inhibition of c-RAF1/MEK1/ERK2 signalling pathway by SPA
# Method in brief: (§1)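 Incubated 120 min at room temperature, stopped with EDTA/streptavidin SPA beads, counted by scintillation. 11-point 3-fold dilutions (0.0001–10 µM), normalized to DMSO and EDTA controls; IC50 fitted.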
# [2] = target: Tyrosine-protein kinase Fyn (Mus musculus) (UniProt P39688); assay: Inhibition of mouse FYN at 10 uM
# Chain of Tyrosine-protein kinase Fyn (Mus musculus) (P39688 whole entry): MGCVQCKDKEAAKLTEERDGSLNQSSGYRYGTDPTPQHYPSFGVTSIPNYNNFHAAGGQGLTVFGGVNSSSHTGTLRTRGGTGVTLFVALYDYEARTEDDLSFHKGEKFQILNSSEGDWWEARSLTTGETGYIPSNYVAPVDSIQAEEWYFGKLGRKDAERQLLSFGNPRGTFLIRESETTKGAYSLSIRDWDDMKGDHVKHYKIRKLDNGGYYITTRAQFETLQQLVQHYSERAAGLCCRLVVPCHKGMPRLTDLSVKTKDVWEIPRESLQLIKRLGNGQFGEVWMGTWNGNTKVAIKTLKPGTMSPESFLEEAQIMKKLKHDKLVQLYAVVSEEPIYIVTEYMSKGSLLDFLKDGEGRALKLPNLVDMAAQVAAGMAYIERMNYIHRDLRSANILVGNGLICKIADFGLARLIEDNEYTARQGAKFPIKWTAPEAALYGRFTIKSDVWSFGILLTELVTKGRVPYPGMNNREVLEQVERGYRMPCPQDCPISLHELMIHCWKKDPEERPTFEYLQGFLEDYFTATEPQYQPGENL
# [3] = target: Proto-oncogene tyrosine-protein kinase LCK (Mus musculus) (UniProt P06240); assay: Inhibition of mouse LCK at 10 uM
# Chain of Proto-oncogene tyrosine-protein kinase LCK (Mus musculus) (P06240 2-509 limits assumed): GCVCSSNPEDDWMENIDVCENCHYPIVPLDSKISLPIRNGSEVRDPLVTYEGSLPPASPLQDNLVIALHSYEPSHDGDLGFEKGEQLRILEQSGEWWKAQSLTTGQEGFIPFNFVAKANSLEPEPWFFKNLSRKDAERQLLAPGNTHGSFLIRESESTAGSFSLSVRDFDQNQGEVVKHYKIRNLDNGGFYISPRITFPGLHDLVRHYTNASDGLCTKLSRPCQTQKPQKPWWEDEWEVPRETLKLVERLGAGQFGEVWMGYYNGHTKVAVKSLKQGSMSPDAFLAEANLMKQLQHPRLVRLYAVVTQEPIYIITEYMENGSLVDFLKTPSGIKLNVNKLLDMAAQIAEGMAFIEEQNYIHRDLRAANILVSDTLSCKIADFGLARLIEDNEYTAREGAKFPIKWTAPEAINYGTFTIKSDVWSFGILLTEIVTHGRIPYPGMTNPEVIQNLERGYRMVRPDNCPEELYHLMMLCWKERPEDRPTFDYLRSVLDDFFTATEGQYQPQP
# [4] = target: Tyrosine-protein kinase Lyn (Homo sapiens) (UniProt P07948); assay: Inhibition of LYN at 10 uM
# Chain of Tyrosine-protein kinase Lyn (Homo sapiens) (P07948 2-512 limits assumed): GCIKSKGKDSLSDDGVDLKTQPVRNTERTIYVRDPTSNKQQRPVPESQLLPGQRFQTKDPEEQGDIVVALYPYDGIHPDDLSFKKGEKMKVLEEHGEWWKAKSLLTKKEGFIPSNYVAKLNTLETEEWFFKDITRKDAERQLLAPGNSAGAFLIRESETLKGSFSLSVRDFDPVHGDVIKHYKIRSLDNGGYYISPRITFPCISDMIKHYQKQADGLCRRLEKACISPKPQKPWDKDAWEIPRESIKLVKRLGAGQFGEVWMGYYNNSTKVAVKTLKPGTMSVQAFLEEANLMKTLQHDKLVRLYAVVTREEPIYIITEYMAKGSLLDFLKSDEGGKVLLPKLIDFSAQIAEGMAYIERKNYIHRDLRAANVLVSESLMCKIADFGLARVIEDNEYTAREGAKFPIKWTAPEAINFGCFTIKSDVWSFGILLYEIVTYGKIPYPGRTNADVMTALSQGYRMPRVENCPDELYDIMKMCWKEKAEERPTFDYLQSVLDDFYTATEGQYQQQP
# [5] = target: Proto-oncogene tyrosine-protein kinase Src (Homo sapiens) (UniProt P12931); assay: Inhibition of SRC kinase at 10 uM
# Chain of Proto-oncogene tyrosine-protein kinase Src (Homo sapiens) (P12931 2-536 limits assumed): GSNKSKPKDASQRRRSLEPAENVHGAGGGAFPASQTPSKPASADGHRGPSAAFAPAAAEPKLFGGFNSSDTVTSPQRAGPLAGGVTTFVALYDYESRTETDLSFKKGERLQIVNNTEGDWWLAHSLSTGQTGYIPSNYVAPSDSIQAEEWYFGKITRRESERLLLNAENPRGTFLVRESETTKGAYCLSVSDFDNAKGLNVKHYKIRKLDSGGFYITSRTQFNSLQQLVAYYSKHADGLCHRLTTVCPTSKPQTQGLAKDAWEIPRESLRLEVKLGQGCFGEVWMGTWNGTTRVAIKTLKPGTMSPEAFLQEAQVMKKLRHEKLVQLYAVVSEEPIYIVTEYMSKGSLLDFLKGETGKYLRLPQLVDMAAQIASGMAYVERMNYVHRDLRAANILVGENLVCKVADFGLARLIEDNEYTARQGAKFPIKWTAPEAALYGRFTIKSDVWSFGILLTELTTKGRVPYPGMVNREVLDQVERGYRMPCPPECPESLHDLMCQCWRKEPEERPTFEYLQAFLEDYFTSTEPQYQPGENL
# [6] = target: Mitogen-activated protein kinase 10 (Homo sapiens) (UniProt P53779); assay: Inhibition of JNK3
# Chain of Mitogen-activated protein kinase 10 (Homo sapiens) (P53779 whole entry): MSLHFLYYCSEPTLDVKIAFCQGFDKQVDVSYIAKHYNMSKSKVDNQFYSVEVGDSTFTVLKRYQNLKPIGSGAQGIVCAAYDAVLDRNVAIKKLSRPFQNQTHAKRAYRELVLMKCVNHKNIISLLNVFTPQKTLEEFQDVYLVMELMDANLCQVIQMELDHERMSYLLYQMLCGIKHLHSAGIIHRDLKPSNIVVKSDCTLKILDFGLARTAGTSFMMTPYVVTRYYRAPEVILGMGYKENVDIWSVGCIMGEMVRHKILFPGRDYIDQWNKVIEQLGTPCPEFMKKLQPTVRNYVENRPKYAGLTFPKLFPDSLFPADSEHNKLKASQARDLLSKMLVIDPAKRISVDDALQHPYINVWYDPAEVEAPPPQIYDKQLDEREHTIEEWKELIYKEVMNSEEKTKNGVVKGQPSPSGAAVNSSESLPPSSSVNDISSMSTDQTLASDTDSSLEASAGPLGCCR
# [7] = target: MAP kinase p38 (Homo sapiens) (UniProt O15264+Q15759+Q16539+P53778); assay: Inhibition of p38; assay type: protein assay
# [8] = target: RAF proto-oncogene serine/threonine-protein kinase (Homo sapiens, UniProt P04049); assay: Inhibition of c-RAF; method in brief: as §1
# Chain of RAF proto-oncogene serine/threonine-protein kinase (P04049 whole entry): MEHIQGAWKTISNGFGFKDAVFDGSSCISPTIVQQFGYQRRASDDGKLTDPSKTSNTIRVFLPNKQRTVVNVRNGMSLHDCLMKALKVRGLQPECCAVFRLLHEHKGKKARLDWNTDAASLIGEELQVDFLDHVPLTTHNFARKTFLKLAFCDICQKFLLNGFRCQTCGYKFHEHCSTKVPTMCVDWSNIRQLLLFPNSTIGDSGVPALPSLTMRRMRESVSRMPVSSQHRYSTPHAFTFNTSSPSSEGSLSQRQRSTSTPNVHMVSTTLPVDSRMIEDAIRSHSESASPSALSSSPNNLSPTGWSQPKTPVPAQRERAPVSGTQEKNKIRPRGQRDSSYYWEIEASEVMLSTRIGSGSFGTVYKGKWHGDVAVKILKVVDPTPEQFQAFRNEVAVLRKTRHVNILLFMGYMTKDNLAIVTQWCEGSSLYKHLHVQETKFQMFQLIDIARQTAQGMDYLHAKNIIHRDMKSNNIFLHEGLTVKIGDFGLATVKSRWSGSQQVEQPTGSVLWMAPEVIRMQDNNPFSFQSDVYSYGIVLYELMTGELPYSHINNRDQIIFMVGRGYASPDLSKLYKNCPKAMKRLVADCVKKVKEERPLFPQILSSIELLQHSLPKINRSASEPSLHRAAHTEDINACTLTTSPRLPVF
# [9] = target: Tyrosine-protein kinase Fyn (Mus musculus, UniProt P39688); assay: Inhibition of mouse FYN
# Chain of Tyrosine-protein kinase Fyn (P39688 whole entry): as the sequence (P39688 whole entry) above
Log IC50 [1],Compound,further results
-6.2,COC(=O)c1cncc(/C=C/c2c(C)cc(O)cc2C)c1 [GW406731X],–
-7.9,Cc1cccc(C)c1/C=C/c1cncc(-c2nn[nH]n2)c1,Activity [6]: inactive; Activity [7]: inactive
-7.1,CNC(=O)c1cncc(/C=C/c2c(C)cccc2Cl)c1,–
-6.6,CNC(=O)c1cncc(/C=C/c2c(C)cccc2C)c1 [GW445012X],–
-8.4,Cc1cc(O)cc(C)c1/C=C/c1cncc(-c2nn[nH]n2)c1,IC50 [8]: 4 nM; IC50 [9]: 40 nM; Activity [6]: inactive; Activity [7]: inactive
-6.8,Cc1cc(O)cc(C)c1/C=C/c1cncc(C(N)=O)c1 [GW435821X],–
-6.6,CNC(=O)c1cncc(/C=C/c2c(C)cc(O)cc2C)c1,–
-5.1,Cc1cc(O)cc(C)c1/C=C/c1cncc(C(=O)N(C)C)c1 [GW427984X],–
-6,Cc1cccc(C)c1/C=C/c1cncc(C#N)c1,–
-6.4,Cc1cc(O)cc(C)c1/C=C/c1cncc(C(=O)O)c1,IC50 [8]: 400 nM; Activity [6]: inactive; Activity [7]: inactive
-5.5,CNC(=O)c1cncc(/C=C/c2ccccc2C)c1 [GW445015X],–
-5.4,Cc1cc(O)cc(C)c1/C=C/c1cncc(C(=O)OC(C)(C)C)c1 [GW439255X],–
-6,Cc1cc(-c2ccsc2)cc(C)c1/C=C/c1cncc(-c2nn[nH]n2)c1,–
-6.1,Cc1cc(O)cc(C)c1/C=C/c1cncc(C#N)c1,–

# Continued, compound first:
Compound,Log IC50 [1],further results
Cc1cc(-c2cccs2)cc(C)c1/C=C/c1cncc(-c2nn[nH]n2)c1,-6.5,–
Cc1cc(-c2ccco2)cc(C)c1/C=C/c1cncc(-c2nn[nH]n2)c1,-6.2,–
CNC(=O)Oc1cc(C)c(/C=C/c2cncc(C(=O)OC(C)(C)C)c2)c(C)c1,-7,–
CNC(=O)Oc1cc(C)c(/C=C/c2cncc(C#N)c2)c(C)c1,-7.4,–
Cc1cc(-c2ccccn2)cc(C)c1/C=C/c1cncc(-c2nn[nH]n2)c1,-7,Activity [2]: Active; Activity [3]: Active; Activity [4]: Active; Activity [5]: Active; Activity [6]: inactive; Activity [7]: inactive
CNC(=O)Oc1cc(C)c(/C=C/c2cncc(C(=O)NC)c2)c(C)c1 [GW432441X],-8,–
CNC(=O)c1cncc(/C=C/c2c(Cl)cccc2Cl)c1 [GW445014X],-6.6,–
CNC(=O)Oc1cc(C)c(/C=C/c2cncc(C(N)=O)c2)c(C)c1,-8.1,Activity [6]: inactive; Activity [7]: inactive
CNC(=O)Oc1cc(C)c(/C=C/c2cncc(C(=O)O)c2)c(C)c1,-8.2,Activity [6]: inactive; Activity [7]: inactive
Cc1cc(-c2cccnc2)cc(C)c1/C=C/c1cncc(-c2nn[nH]n2)c1,-6.2,–
CNC(=O)Oc1cc(C)c(/C=C/c2cncc(C(=O)N(C)C)c2)c(C)c1,-5.1,–
CNC(=O)Oc1cc(C)c(/C=C/c2cncc(C(=O)OC)c2)c(C)c1,-7.5,–
CNC(=O)c1cncc(/C=C/c2ccccc2Cl)c1 [GW445017X],-5.7,–
CCc1cccc(CC)c1/C=C/c1cncc(C(=O)NC)c1 [GW450241X],-4.6,–
